Rows were chosen to be rich in hits. Some 1.5% of all compounds tested hit in one or more screens of this group.
PG9 Ab binder: binds the HIV-1 gp120 antibody PG9. TR-FRET gp120-PG9 antibody binding. inhibition, % at 6.7 µM. 0.43% of 360,000 active. AID 624416; in the data active = inhibition above about 8.5%
NR2E3 ag-1: human photoreceptor-specific nuclear receptor agonism | inhibition of corepressor binding, % at 3.98 µM | Q9Y5X4 | 0.35% of 360,000 active | AID 602229 | CHO-S Gal4-NCOR/VP16-NR2E3 two-hybrid, luciferase;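 active = inhibition above the mean of all tested compounds plus 3 SD, cut at about 70% in these data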;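 note: 0% = DMSO with NR2E3 transfected cells and 100% = cells lacking NR2E3 construct; higher means lower luciferase signal from less NR2E3 corepressor binding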
Target sequence (Q9Y5X4 whole entry, looked up, the tested form may be a part): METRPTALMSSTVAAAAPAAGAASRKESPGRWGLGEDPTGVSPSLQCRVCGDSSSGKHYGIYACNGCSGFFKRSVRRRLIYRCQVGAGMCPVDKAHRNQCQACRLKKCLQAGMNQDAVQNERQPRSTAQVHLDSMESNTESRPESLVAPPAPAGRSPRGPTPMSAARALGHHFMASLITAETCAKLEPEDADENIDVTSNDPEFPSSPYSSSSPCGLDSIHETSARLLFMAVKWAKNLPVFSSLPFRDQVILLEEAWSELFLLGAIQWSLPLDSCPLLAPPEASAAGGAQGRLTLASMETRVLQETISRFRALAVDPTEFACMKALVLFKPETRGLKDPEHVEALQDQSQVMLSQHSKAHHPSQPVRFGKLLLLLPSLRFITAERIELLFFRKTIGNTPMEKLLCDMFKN
Rev-erbA mod: Rev-erb alpha (human) modulation. activity, % at 10 µM. P20393. 0.79% of 370,000 active. Rev-erbα–FITC-DNA binding, fluorescence polarization, 90 min;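 active = activity above about 14%, limit read from the data; passing the limit was not always enough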;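 note: 0% = DMSO wells with 35 nM protein and 100% = DMSO wells with 750 nM protein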
NR2E3 ag-2: agonists of human nuclear receptor NR2E3; Q9Y5X4; GST-NR2E3/biotin-RetCOR TR-FRET, 1536-well; inhibition of corepressor binding, % at 4.78 µM; 0.12% of 320,000 active; AID 2300;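 active = percent inhibition above the cutoff of mean plus 3 SD of all tested compounds, set per screening campaign, cut at about 20% in these data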;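 note: 0% = DMSO wells and 100% = biotin wells as full block of FRET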
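Material: NR2E3–RetCOR corepressor complex | Quantity: 1.35 nM GST-tagged NR2E3 final | Schedule: 5 h at 4 °C | Replication: Singlicate compound wells | Reagent: RetCOR corepressor, biotinylated, 7 nM | Controls: Biotin wells as high control, 0.6% DMSO wells as low control | Signal: TR-FRET, Eu(K)-anti-GST donor, streptavidin-D2 acceptor, ex 340, em 617/671 nm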
PG9 binder conf: confirmation of small molecules binding HIV-1 gp120 antibody PG9. AID 651571. 90% of 1,500 active. shares compounds with PG9 Ab binder. TR-FRET PG9 antibody binding, biochemical. inhibition, % at 6.7 µM; in the data active = inhibition above about 9%
PGV04 counter: PGV04 control antibody binding, counter-screen; TR-FRET PGV04 antibody-gp120 binding, biochemical; AID 651604; shares compounds with PG9 Ab binder; 95% of 1,500 active; inhibition, % at 6.7 µM; in the data active = inhibition above about 9.5%
PG9 bind DR: PG9 antibody binding, dose response; shares compounds with PG9 Ab binder; TR-FRET PG9 antibody-gp120 binding inhibition; IC50, µM; 95 tested, under 10 active; in the data active = IC50 below about 10 µM
PGV04 binding DR: counter-screen for PG9 binders: binding to control antibody PGV04; 20% of 95 active; AID 651937; shares compounds with PG9 Ab binder; IC50, µM; TR-FRET binding to control antibody PGV04
PG126 DR counter: binds control antibody PG126 in PG9 counter-screen; shares compounds with PG9 Ab binder; 20% of 95 active; IC50, µM; TR-FRET binding to antibody PG126, counterscreen; AID 651939
NR1D1 mod conf: confirmation of modulators of human Rev-erb alpha DNA binding; shares compounds with Rev-erbA mod; Rev-erb alpha FITC-DNA binding, fluorescence polarization, 90 min; activation, % at 25 µM; 61% of 3,000 active;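 active = activation at or above a set limit, or at least 3 SD above the negative control mean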;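 note: 0% = 35 nM protein with DMSO and 100% = 750 nM protein high control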
RORg DNA counter: RORgamma DNA-binding activity, dose-response counter-screen | shares compounds with Rev-erbA mod | purified RORgamma protein-FITC-DNA binding, fluorescence polarization | IC50, µM | 8% of 910 active | AID 1259320;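 active = Compounds whose fitted half-maximal concentration for disrupting protein-DNA binding is below 10 micromolar; the record names Rev-erb in its text, so the target is in doubt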
* = called active by the depositor; i = inactive; / = not tested or not shown. Cut-off read from the data, not from the text of the source, unless noted: active = IC50 below about 9 µM; inactive = the rest.

SMILES | PG9 Ab binder | NR2E3 ag-1 | Rev-erbA mod | NR2E3 ag-2 | PG9 binder conf | PGV04 counter | NR1D1 mod conf | others
C=CCn1c(=NC(=O)c2ccco2)sc2cc(C(=O)OC)ccc21 | 3 | -25 | 28* | -7 | / | / | 35* | RORg DNA counter=>40
COc1ccccc1NC(=O)c1sc2ncn(Cc3cccc4ccccc34)c(=O)c2c1C | 13* | -26 | 117* | 0 | 11* | 24* | 49* | RORg DNA counter=i
COc1ccc(-c2nc(NC(=O)c3ccc(OCC(=O)Nc4ccc(F)cc4)c(OC)c3)sc2C)cc1 | 81* | -29 | 180* | 10 | 69* | 82* | 154* | RORg DNA counter=i
CCOC(=O)c1cccc2c(=O)c(C(=O)c3ccc(Cl)cc3)c(C(=O)OC)[nH]c12 | 21* | -4 | 50* | 0 | 11* | 19* | 37* | RORg DNA counter=>40
Cc1sc2ncnc(N3CCC(C(=O)Nc4nc(-c5cccs5)cs4)CC3)c2c1C | 0 | -5 | 6 | 3 | / | / | /
COc1ccc2cc(C#N)c(SCC(=O)NNC(=O)Cc3ccccc3)nc2c1 | 27* | -12 | 38* | 1 | 24* | 52* | 12
Cc1ccc2cc(C#N)c(SCC(=O)NNC(=O)Cc3ccccc3)nc2c1 | 20* | 0 | 52* | / | 38* | 41* | 44* | RORg DNA counter=>40
CCOc1cccc2cc(C(N)=O)c(=NCc3ccccc3)oc12 | -3 | -9 | 48* | 1 | / | / | 17*
COc1ccc(-n2nc3c(N4CCC(C(=O)NCc5cccc(C)c5)CC4)nnc(C)c3c2C)cc1 | -4 | 0 | 5 | -70 | / | / | /
CCc1nc(SCC(=O)Nc2ccc3c(c2)OCCO3)c2oc3ccccc3c2n1 | 50* | -7 | 172* | -1 | 68* | 83* | 169* | RORg DNA counter=i
O=C(CN1CCCCC1)Nc1c2c(nc3ccccc13)N(c1ccccc1)CC2 | 48* | 6 | 109* | -11 | 72* | 79* | 75* | RORg DNA counter=>40
CCN(CC)c1ccc(/C=c2/sc3nnc(-c4ccccc4C)n3c2=O)cc1 | 0 | -14 | 13 | 4 | / | / | /
N#Cc1cc2c(nc1SCc1cccnc1)CCC2 | -5 | -11 | -1 | 5 | / | / | /
O=S(=O)(c1ccc(Br)cc1)N1CCN(c2cc(-c3ccccc3)nc3ncnn23)CC1 | / | -19 | 30* | -6 | / | / | 26*
Cc1ccnc(N2CCC(C(=O)Nc3ccc(Oc4ccccc4)cc3)CC2)n1 | 1 | 11 | 24* | 0 | / | / | -2
Cc1ccc(NC(=O)CCn2cnc3ccccc3c2=O)cc1Cl | 13* | 4 | 9 | 0 | 18* | 23* | /
Cc1ccc(-c2cc3ncc(C#N)c(N)n3n2)cc1 | 37* | -74 | 47* | 17 | 48* | 63* | 12
N#C/C(=C\c1ccc(N2CCOCC2)o1)C(=O)NC1CCCCC1 | -11 | -35 | 11 | -6 | / | / | /
CCOC(=O)CNC(=O)c1ccccc1 | 0 | 5 | 5 | 2 | / | / | /
COc1ccc(-c2cc(-c3ccccc3)c(C#N)c(S(C)=O)n2)cc1 (stereo not given) | 0 | 18 | 1 | 1 | / | / | /
Cc1ccc(-n2nc(-c3ccc(OC(F)(F)F)cc3)cc2N)cc1C | -3 | -10 | -3 | -2 | / | / | /
CCOC(=O)c1cnc2cc(-c3ccc(Br)cc3)nn2c1C | 9.4* | -35 | 18* | 2 | 6 | 7 | 10
c1ccc(Cn2ccc3ccc(-c4ccc5ccn(Cc6cccc(-c7cccs7)c6)c5c4)cc32)cc1 | / | / | 8 | / | / | / | /

Source: PubChem BioAssay
